Measured values as given in ChEMBL document CHEMBL1133522, “Chiral resolution, pharmacological characterization, and receptor docking of the noncompetitive mGlu1 receptor antagonist (+/-)-2-hydroxyimino- 1a, 2-dihydro-1H-7-oxacyclopropa[b]naphthalene-7a-carboxylic acid ethyl ester” (J Med Chem, 2000).
pIC50: −log10 of the molar value.

Experiments:
[1] = biological target: T1, Metabotropic glutamate receptor 1 (Homo sapiens, UniProt Q13255); details: CHO; 100 uM
Target sequence in this assay (Q13255 19-1194 limits assumed): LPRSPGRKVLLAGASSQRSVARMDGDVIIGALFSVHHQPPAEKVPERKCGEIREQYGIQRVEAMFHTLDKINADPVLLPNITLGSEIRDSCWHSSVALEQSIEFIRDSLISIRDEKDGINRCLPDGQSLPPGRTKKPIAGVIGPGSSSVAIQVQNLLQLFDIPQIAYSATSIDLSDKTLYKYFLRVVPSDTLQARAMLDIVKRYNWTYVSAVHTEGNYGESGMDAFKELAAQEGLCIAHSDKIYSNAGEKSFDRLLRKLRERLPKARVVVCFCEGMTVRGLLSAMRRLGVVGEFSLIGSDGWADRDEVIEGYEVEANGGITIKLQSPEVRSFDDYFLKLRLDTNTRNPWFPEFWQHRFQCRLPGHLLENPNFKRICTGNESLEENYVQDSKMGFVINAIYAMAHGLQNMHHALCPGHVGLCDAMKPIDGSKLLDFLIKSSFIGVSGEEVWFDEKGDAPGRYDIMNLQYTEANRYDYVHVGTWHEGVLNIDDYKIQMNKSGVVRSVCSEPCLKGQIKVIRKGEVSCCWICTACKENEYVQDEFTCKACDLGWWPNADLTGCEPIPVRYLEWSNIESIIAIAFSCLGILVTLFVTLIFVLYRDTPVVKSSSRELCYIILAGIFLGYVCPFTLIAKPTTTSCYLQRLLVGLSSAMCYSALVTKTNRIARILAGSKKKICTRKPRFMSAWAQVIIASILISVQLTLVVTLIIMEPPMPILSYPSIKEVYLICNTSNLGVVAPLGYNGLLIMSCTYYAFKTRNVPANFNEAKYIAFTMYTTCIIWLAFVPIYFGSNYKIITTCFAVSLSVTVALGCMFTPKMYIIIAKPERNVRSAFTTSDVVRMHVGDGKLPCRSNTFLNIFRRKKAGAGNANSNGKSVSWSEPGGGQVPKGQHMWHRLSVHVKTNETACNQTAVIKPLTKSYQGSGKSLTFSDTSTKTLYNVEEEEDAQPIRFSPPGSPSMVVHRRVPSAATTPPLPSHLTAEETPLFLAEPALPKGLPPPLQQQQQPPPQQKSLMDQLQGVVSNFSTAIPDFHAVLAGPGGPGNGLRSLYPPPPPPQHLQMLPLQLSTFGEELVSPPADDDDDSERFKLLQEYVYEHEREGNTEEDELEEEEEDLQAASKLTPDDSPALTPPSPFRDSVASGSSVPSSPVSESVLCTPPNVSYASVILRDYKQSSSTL

[2] = biological target: T1, Metabotropic glutamate receptor 1; assay: Inhibition of Quisqualate-Induced PI Hydrolysis measured in CHO Metabotropic glutamate receptor 1 Expressing Cells at a concentration of 30 uM; ne means No effect; type: functional
Summary of the method: (§1)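 Human mGlu1b receptor, cloned and stably expressed in CHO cells. Inhibition of quisqualate-stimulated phosphoinositol hydrolysis. Each data point is a triplicate measurement from at least three independent experiments, given as mean ± SEM. Four-parameter logistic fit of concentration–response curves gives IC50 with 95% confidence intervals. Highest concentration tested was 30 µM, or 100 µM where solubility allowed.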
Target sequence in this assay (Q13255 whole entry): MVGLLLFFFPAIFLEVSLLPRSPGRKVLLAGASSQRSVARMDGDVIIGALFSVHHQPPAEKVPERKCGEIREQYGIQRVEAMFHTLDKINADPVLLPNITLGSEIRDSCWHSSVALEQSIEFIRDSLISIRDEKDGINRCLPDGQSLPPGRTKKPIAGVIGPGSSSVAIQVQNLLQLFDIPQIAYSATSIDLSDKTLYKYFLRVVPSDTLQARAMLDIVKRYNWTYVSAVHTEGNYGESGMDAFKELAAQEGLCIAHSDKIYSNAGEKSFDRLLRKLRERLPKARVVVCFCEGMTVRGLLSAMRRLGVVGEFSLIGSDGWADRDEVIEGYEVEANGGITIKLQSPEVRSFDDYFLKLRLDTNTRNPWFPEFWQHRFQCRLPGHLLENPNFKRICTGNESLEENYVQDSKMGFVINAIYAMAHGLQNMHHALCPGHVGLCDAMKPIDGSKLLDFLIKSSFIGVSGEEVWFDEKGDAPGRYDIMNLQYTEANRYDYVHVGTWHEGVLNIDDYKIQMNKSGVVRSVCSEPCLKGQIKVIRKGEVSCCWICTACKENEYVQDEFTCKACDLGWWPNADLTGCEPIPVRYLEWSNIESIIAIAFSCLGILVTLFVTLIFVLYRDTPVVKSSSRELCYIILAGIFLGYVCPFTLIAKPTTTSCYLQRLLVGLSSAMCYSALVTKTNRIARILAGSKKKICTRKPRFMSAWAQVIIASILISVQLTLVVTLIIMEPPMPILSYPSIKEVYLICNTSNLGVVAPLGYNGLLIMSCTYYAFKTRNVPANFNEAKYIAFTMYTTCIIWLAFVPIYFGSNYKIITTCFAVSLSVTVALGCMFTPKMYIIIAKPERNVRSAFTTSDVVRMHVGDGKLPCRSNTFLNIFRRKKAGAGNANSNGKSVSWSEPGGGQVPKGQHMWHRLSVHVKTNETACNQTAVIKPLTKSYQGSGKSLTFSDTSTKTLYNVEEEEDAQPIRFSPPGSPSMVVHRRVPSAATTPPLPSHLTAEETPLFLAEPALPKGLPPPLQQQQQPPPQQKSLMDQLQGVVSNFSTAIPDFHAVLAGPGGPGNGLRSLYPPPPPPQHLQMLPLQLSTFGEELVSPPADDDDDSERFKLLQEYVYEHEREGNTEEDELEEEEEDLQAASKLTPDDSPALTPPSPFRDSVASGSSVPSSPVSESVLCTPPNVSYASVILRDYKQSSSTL

[3] = biological target: T1, Metabotropic glutamate receptor 1; assay: Inhibition of Quisqualate-Induced PI Hydrolysis measured in CHO Metabotropic glutamate receptor 1 Expressing Cells; type: functional
Summary of the method: as §1
Target sequence in this assay (Q13255 whole entry): as above

| Structure (SMILES) | inhibition [1] | IC50 [2] | pIC50 [3] |
| --- | --- | --- | --- |
| CCOC(=O)[C@@]12CC1/C(=N\O)c1ccccc1O2 (stereo partly drawn) | 53% | Not Active |  |
| CCOC(=O)C12CC1/C(=N\O)c1ccccc1O2 (racemic) |  |  | 5.47 |
| COC(=O)[C@@H](Cc1ccccc1)NC(=O)[C@@]12C[C@@H]1/C(=N\O)c1ccccc1O2 |  | Not Active |  |
| CCOC(=O)[C@]12C[C@H]1/C(=N\O)c1ccccc1O2 |  |  | 5.82 |

Now from value to compound:

| inhibition [1] | IC50 [2] | pIC50 [3] | Structure (SMILES) |
| --- | --- | --- | --- |
|  |  | 5.85 | COC(=O)[C@@H](Cc1ccccc1)NC(=O)C12CC1/C(=N\O)c1ccccc1O2 (mixture of isomers) |
|  |  | 6.37 | COC(=O)[C@H](Cc1ccccc1)NC(=O)[C@]12C[C@H]1/C(=N\O)c1ccccc1O2 |
|  |  | 5.92 | COC(=O)[C@H](Cc1ccccc1)NC(=O)C12CC1/C(=N\O)c1ccccc1O2 (mixture of isomers) |
